iPSC survival up – increases survival of single human iPS cells; survival enhancement, % at 20 µM; AID 602274; hiPSC single-cell survival, ATPlite luminescence; 100% = ROCK inhibitor wells, 0% = DMSO; 360,000 tested, 0.044% active; in the data active means survival enhancement above about 18%;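 further: cells exposed to compounds for 16 hours before the ATP read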
CHOP UPR activ – apoptotic UPR (CHOP) activation; activation, % at 10 µM; 330,000 tested, 0.34% active; CHO-CHOP luciferase reporter, luminescence; percent of tunicamycin response over DMSO baseline;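 active means at 10 µM dose, activation of 40% or more, normalized to positive control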;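 further: 100% = tunicamycin at 10 µg/mL and 0% = DMSO alone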
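Dosing – one dose, 10 µM in 0.5% DMSO · System – CHO-CHOP cells, stable luciferase reporter of PERK-eIF2a-CHOP signalling · Input – 500 cells/well · Control set – tunicamycin 10 µg/mL final as positive, DMSO-only wells as negative · Timing – 6 h compound treatment, 37 °C · Measure – % activation vs tunicamycin · Technique – luminescence read with Steady-Glo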
CHOP inhibitor – inhibitors of CHOP induction in ER stress response; 220,000 tested, 3.8% active; CHO-K1 CHOP-promoter luciferase, tunicamycin-induced, 15-18 h; inhibition, % at 10 µM; AID 2732;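 active means compounds that reduced the stress-induced luciferase reporter signal by more than about 70% of percent inhibition, limit read from the data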;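 further: 0% = tunicamycin plus vehicle and 100% = wells without tunicamycin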
UPR XBP1 act – activators of adaptive arm of unfolded protein response (XBP1); activation, % at 20 µM; CHO-XBP1 luciferase reporter, IRE1-XBP1 UPR activation, luminescence; percent of tunicamycin response, DMSO as zero; AID 463104; 330,000 tested, 0.33% active;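 active means versus positive control, 20 µM dose yields 30% or more activation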;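 further: 100% = tunicamycin at 10 µg/mL and 0% = DMSO only wells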
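Signal: luciferase luminescence; Assay system: CHO-XBP1 luciferase reporter cells; Amount: one thousand reporter cells per well; Dosing: 20 µM single concentration, DMSO 1%; Benchmarks: high control tunicamycin 10 µg/mL final, low control DMSO vehicle only; Schedule: 6 h compound exposure at 37 °C, 5% CO2; Evaluation: percent activation relative to tunicamycin reference.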
H9c2 protect – myocardial damage modulation in H9c2 cells; 360,000 tested, 0.63% active; H9c2 cardiomyocytes, H2O2 injury protection, ATPLite, 2 h; protection from H2O2 cell death, % at 20 µM;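 active means compounds giving at least 50% protection of heart cells from peroxide-induced death in the single-dose screen, raw or plate-pattern-corrected value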;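 further: 0% = DMSO wells with peroxide and 100% = DMSO wells without peroxide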
An asterisk follows results filed as active; / = no result given. This excerpt belongs to a sample that is enriched for hits.

SMILES	iPSC survival up	CHOP UPR activ	CHOP inhibitor	UPR XBP1 act	H9c2 protect
CC(=O)c1ccc2c(c1)N(Cc1ccccc1)C(=O)C(C)S2 (stereo not given)	-2	/	/	/	1
CN(C(=O)c1cc2c(=O)n3ccccc3nc2n1C)C1CCCCC1	0	0	/	-2	-7
CCOC(=O)[C@]12CCCC=C1N(Cc1ccc3c(c1)OCO3)C(=O)[C@H](CC(=O)N1CCC(c3ccccc3)CC1)C2	0	/	/	/	/
CC(=O)NC(Cc1ccccc1)C(=O)N1CCN(C(=S)NCC(C)C)CC1 (stereo not given)	-2	-1	16	-3	14
CCOc1ccc(-n2cc(-c3ccccc3)c3c(=S)nc[nH]c32)cc1	0	1	/	-1	52*
Cc1ccc([N+](=O)[O-])cc1-c1[nH]c(-c2ccc(O)c(O)c2)nc1-c1ccccc1	3	16	29	6	-7
OC(c1ccc(F)c(F)c1)c1nc(-c2cnc3ccccc3c2)cs1 (stereo not given)	-1	/	/	/	-11
OCc1ccccc1-c1nc(NCC2CC2)nc2ccsc12	1	/	/	/	7
N#Cc1c(N)nc2c(c1-c1ccc(Br)s1)CCCC2	2	-1	21	-1	1
Clc1ccccc1CNc1ncnc2nc[nH]c12	1	0	18	-1	-9
CN1CCN(CC(=O)Nc2ccccc2[N+](=O)[O-])CC1	1	-2	7	-1	-1
CCOC(=O)CSc1nc2cc(OCC)ccc2cc1C#N	1	3	93*	12	-7
CCN(C(=O)COC(=O)c1ccccc1Nc1cccc(C)c1C)C1CCS(=O)(=O)C1 (stereo not given)	5	-1	70*	0	4
Cc1cc(F)ccc1C(O)c1ncc(-c2ccccc2F)[nH]1 (stereo not given)	4	/	/	/	-9
Cc1ccccc1C1(O)c2ccccc2-c2ccccc21	1	/	/	/	-10
Cc1c(C(=O)Nc2ccc(-c3nnc4n3CCCCC4)cc2)oc2c1ccc1ccccc12	1	5	95*	-2	52*
O=C(c1cccs1)N1N=C(c2ccc(O)cc2)CC1c1ccccc1 (stereo not given)	-1	2	33	0	-5
COc1ccc(Cn2c(C(C)C)nc3sc4ccccc4c(=O)c3c2=O)cc1	0	2	79*	0	-14
COc1ccc2c(c1)C(CC(C)=O)N(c1ccc(-c3cccs3)cc1)C(c1ccsc1)=C2 (stereo not given)	-1	/	/	/	/
Cc1cc(C)cc(-n2ccnc2SCC(=O)Nc2ccc3c(c2)OCCO3)c1	2	-2	84*	-1	-13
CCN(CC)c1c(-c2ccccc2)c2cc(C)ccc2[nH]c1=O	-4	2	95*	0	-4
CC(OC(=O)c1ccc(S(=O)(=O)N2CCCCC2)cc1)C(=O)Nc1ccc(C(N)=O)cc1 (stereo not given)	40*	0	/	10	4
CCN(CC)C(=O)CSc1nc2ccccc2c(=O)[nH]1	2	-1	11	1	65*
CC(=O)N1c2ccc3ccccc3c2C(C)CC12CCCCC2 (stereo not given)	-2	1	70*	3	14
O=C(Oc1cccc2cccnc12)c1cccc([N+](=O)[O-])c1	1	9	57	12	-4
SMILES	iPSC survival up	CHOP UPR activ	CHOP inhibitor	UPR XBP1 act	H9c2 protect
Cc1ccccc1-c1nc(S(=O)(=O)c2ccc(Cl)cc2)c(NCCN2CCOCC2)o1	-1	0	90*	-2	12
CCN(CC)c1ncnc2c1ncn2[C@H]1CN(Cc2ccc3c(c2)OCO3)C[C@@H](CO)O1	1	/	/	/	1
CNC(=O)c1[nH]cnc1C(=O)NCC(=O)OCc1ccccc1	0	0	/	2	18
COC(=O)n1c(=S)oc2cc(Cl)ccc21	/	-3	90*	-3	/
Cc1cc(N(C)/N=C/c2ccccc2O)nc(-c2ccccc2O)n1	-1	7	-3	4	50*
CCS(=O)(=O)N1Cc2ccccc2CC1C(=O)OCC(=O)Nc1ccc(SC(F)F)cc1 (stereo not given)	-2	0	93*	0	-5
CCC(C)C(NC(=O)c1ccccc1NC(=O)c1ccc(OC)cc1)C(=O)NCc1ccco1 (stereo not given)	0	0	71*	-1	8
O=C(Cc1c(Cl)cccc1Cl)NCCc1ccc(Cl)cc1	-1	2	75*	-3	1
Cc1ccc(N=Nc2[nH]c3ccccc3c2O)cc1	-1	1	-20	0	-10
C=CCSc1n[nH]c(-c2ccc(OCCC)cc2)n1	-2	2	49	2	-4
COC(=O)[C@]12CCCCC=C1N(Cc1ccco1)C(=O)[C@H](CC(=O)NCCC(C)C)C2	-1	/	/	/	/
O=C(CCN1C(=O)C2C3C=CC(C3)C2C1=O)Nc1ccc2c(c1)OCO2 (stereo not given)	-4	3	-33	-4	-1
O=C(CSc1nccc(=O)[nH]1)Nc1cc(C(F)(F)F)ccc1N1CCOCC1	0	1	/	4	2
COc1ccc(N2C(=O)CC(Sc3nccc(C)n3)C2=O)c(OC)c1 (stereo not given)	28*	/	/	/	0
CCOC(=O)c1cc(=O)n(Cc2ccccc2C)c2ccccc12	0	-1	71*	2	-9
Nc1c(C(=O)NCCc2ccccc2)sc2nc(N3CCOCC3)c3c(c12)CCCC3	1	-1	-4	5	23
Cc1ccc2[nH]c(=O)c(-c3nc4cc(C)ccn4c3NCc3ccco3)cc2c1	1	3	93*	-1	-9
COc1cc(Cl)c(C)cc1NC(=O)CSc1ccccc1	1	-2	65	-2	-4
O=C(Nc1nc(-c2ccccn2)cs1)c1ccc(F)c(S(=O)(=O)N2CCOCC2)c1	0	9	/	-1	65*
CCOC(=O)C1=C(C)N=c2s/c(=C\c3ccc(C(=O)O)cc3)c(=O)n2C1c1ccc(F)cc1 (stereo not given)	-1	0	/	8	1
O=C(NCc1ccncc1)[C@@H]1CCCN1C(=O)[C@H]1CCCN1C(=O)c1cccc2ccccc12	0	/	/	/	/
COc1ccc(C2C(C#N)=C(N)Oc3cc(O)ccc32)cc1 (stereo not given)	-1	/	/	/	1
CCCCC1(Cc2ccc([N+](=O)[O-])cc2)C(=O)N(c2ccccc2)N(c2ccccc2)C1=O	1	14	77*	0	-17
O=C(C=P(c1ccccc1)(c1ccccc1)c1ccccc1)c1ccccc1-c1ccccc1C(=O)C=P(c1ccccc1)(c1ccccc1)c1ccccc1	-2	/	/	/	-19
c1csc(CSc2nc3ccccc3s2)c1	0	3	86*	2	-9

Assay outcomes (PubChem BioAssay)
